Data: ChEMBL document CHEMBL4308887, “Synthesis and biological evaluation of clovamide analogues with catechol functionality as potent Parkinson's disease agents in vitro and in vivo” (Bioorg Med Chem Lett, 2019)
Calls of active or inactive are those of the source. No cut-off for these calls is given here.

What was measured:
[1] = test system: SH-SY5Y; test: Neuroprotection against H2O2-induced cell death in human SH-SY5Y cells assessed as cell viability at 1 uM preincubated for 6 hrs followed by H2O2 addition and measured after 24 hrs by MTT assay relative to control; format: functional; conditions: read-out: Activity
In short: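 SH-SY5Y cells pretreated with 1 at 1 or 10 μM, then exposed to 600 μM H₂O₂. Viability by MTT, expressed as % of control. DMSO below 0.1%. Mean ± S.E.M. of three independent experiments.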

[2] = test system: SH-SY5Y; test: Protection against H2O2-induced oxidative stress in human SH-SY5Y cells assessed as reactive oxygen species level at 10 uM preincubated for 6 hrs followed by H2O2 addition and measured after 24 hrs by DHE dye based flow cytometry (reference value: 18.6%); format: functional
[3] = test system: SH-SY5Y; test: Induction of apoptosis in non-stimulated human SH-SY5Y cells assessed as effect on ratio of Bax/Bcl2 expression at 1 to 10 uM measured after 6 hrs by Western blot analysis; format: cell-based
In short: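 Bax, Bcl-2 and cleaved caspase-3 measured by western blot in SH-SY5Y cells given 1 alone, with β-actin as internal standard. Mean ± S.E.M. of three independent experiments.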

[4] = test system: Mus musculus; test: Anti-parkinson's activity in MPTP-induced C57Bl/6 mouse model of Parkinson's disease assessed as decrease in cleaved caspase3 expression in substantia nigra at 10 to 20 mg/kg, ig pretreated for 10 days followed by MPTP challenge measured 10 days post MPTP addition by Western blot analysis; format: functional, organism-based
In short: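 Substantia nigra from MPTP mice. Bax, Bcl-2 and cleaved caspase-3 measured by western blot, with Bcl-2/Bax ratio by densitometry. Mean ± S.D., n = 6 mice/group.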

[5] = Activation of PI3K/Akt/mTOR signaling in human SH-SY5Y cells assessed as up regulation of H2O2-induced HO-1 expression at 10 uM preincubated for 6 hrs followed by H2O2 addition and after 24 hrs by Western blot analysis (reference value: 181.53 +/- 24.67%); format: cell-based
In short: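 SH-SY5Y cells pretreated 6 h with 1 (1 or 10 μM), then exposed to 600 μM H₂O₂ for 24 h. HO-1 measured by western blot with densitometry and expressed as % of control. Mean ± S.E.M., three independent experiments.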

[6] = Activation of PI3K/Akt/mTOR signaling in human SH-SY5Y cells assessed as up regulation of H2O2-induced HO-1 expression at 10 uM preincubated for 6 hrs followed by H2O2 addition and after 24 hrs in presence of MEK1/2 inhibitor U0126 by Western blot analysis; format: cell-based
In short: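 SH-SY5Y cells preincubated 1 h with one inhibitor: SB203580 10 μM, LY294002 5 μM, U0126 10 μM, SP600125 5 μM or rapamycin 100 nM. Then 1 (10 μM) for 6 h, then 600 μM H₂O₂. HO-1 measured by western blot and densitometry. Mean ± S.E.M., three independent experiments.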

Compound: COC(=O)[C@H](Cc1ccccc1)NC(=O)/C=C/c1ccc(O)c(O)c1 [N-CAFFEOYL-PHENYLALANINE METHYL ESTER]
- viability at 1 µM [1]: 68.3%
- Activity [2]: 6.6%
- Activity [3]: Non-Toxic
- Activity [4]: Active
- Activity [5]: 325%
- Activity [6]: Active
